Test results taken from publication PMC9305408 (Chemmedchem, 2022).
Converted amounts (≈) assume the structure as drawn.

What was measured:
Assay type in all cases: cell-based
[1] = test system: Pseudomonas aeruginosa ATCC 27853; experiment: MIC, broth microdilution; conditions: ATCC27853, 24 h, read-out: minimum inhibitory concentration (MIC)
Outline: (§1)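 Run by broth microdilution in Mueller-Hinton broth. A 10 mg/mL test sample was added to the first well and serially diluted 1:2 across 12 wells. Bacteria were added to about 10⁶ CFU/mL final, and plates were incubated at 37 °C for 24 h. Resazurin was then added for 2 h at 37 °C, and reduction from blue to pink scored growth. MIC was determined in triplicate.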

[2] = test system: Bacillus subtilis ATCC 3366; experiment: MIC, broth microdilution; conditions: ATCC3366, 24 h, read-out: minimum inhibitory concentration (MIC)
Outline: as §1

Aspergillus niger [3] = experiment: MIC, broth microdilution; conditions: 48 h, read-out: minimum inhibitory concentration (MIC)
Outline: (§2)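 Twofold serial dilutions of test compound in Mueller-Hinton broth were run across 12 wells, starting from 10 mg/mL in the first well. Fungal suspension was added at about 10⁶ CFU/mL final, then plates were incubated at 28 °C for 48 h. Resazurin was added for 2 h at 37 °C, with blue-to-pink reduction scored as growth. MIC was determined in triplicate.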

[4] = test system: Escherichia coli ATCC 25922; experiment: MIC, broth microdilution; conditions: ATCC25922, 24 h, read-out: minimum inhibitory concentration (MIC)
Outline: as §1

[5] = test system: Staphylococcus aureus ATCC 29213; experiment: MIC, broth microdilution; conditions: ATCC29213, 24 h, read-out: minimum inhibitory concentration (MIC)
Outline: as §1

Candida albicans [6] = experiment: MIC, broth microdilution; conditions: 48 h, read-out: minimum inhibitory concentration (MIC)
Outline: as §2

Candida albicans [7] = experiment: Agar disc diffusion; conditions: 6 mm discs, 6 μl of 10 mg/mL
Aspergillus niger [8] = experiment: Agar disc diffusion; conditions: 6 mm discs, 6 μl of 10 mg/mL
[9] = test system: Bacillus subtilis ATCC 3366; experiment: Agar disc diffusion; conditions: ATCC3366, read-out: diameter of the inhibition zone
Outline: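 Agar plates (30 ml medium) were each spread with 100 μl fresh culture of one organism. Sterile 6 mm paper discs were loaded with 6 μl of 10 mg/mL test sample. Plates were sealed against evaporation and incubated at 37 °C for 24 h. Inhibition zone diameter was measured in mm, averaged over three independent determinations.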

Compound	MIC [1] [µg/mL]	MIC [2] [µg/mL]	MIC (Aspergillus niger [3]) [µg/mL]	MIC [4] [µg/mL]	MIC [5] [µg/mL]	MIC (Candida albicans [6]) [µg/mL]	diameter of the inhibition zone (Candida albicans [7])	diameter of the inhibition zone (Aspergillus niger [8])	zone of inhibition at 10000 µg/mL [9] [mm]
C#CCn1c(=O)cc(C(=O)N[C@@H](C)C(=O)OC)c2ccccc21 [Compound 2 a, Methyl (S)‐2‐[2‐oxo‐1‐(prop‐2‐yn‐1‐yl)‐1,2‐dihydroquinoline‐4‐carbox amido]propanoate]	620 (≈ 1990 µM)	5000 (≈ 16000 µM)	10000 (≈ 32000 µM)	620 (≈ 1990 µM)	2500 (≈ 8000 µM)				
C#CCn1c(=O)cc(C(=O)N[C@@H](C)C(=O)OC)c2cc(Br)ccc21 [Compound 2 b, Methyl (S)‐6‐bromo‐2‐[2‐oxo‐1‐(prop‐2‐yn‐1‐yl)‐1,2‐dihydroquinoline‐4‐carboxamido]propanoate]	2500 (≈ 6390 µM)	2500 (≈ 6390 µM)		620 (≈ 1580 µM)	2500 (≈ 6390 µM)	10000 (≈ 25600 µM)			
CCCCCn1cc(Cn2c(=O)cc(C(=O)N[C@@H](C)C(=O)OC)c3ccccc32)nn1 [Compound 3a1, Methyl (S)‐2‐{2‐oxo‐1‐[(1‐pentyl‐1H‐1,2,3‐triazol‐4‐yl)methyl]‐1,2‐dihydroquinoline‐4‐carboxamido}propanoate]	2500 (≈ 5880 µM)	310 (≈ 729 µM)		78 (≈ 183 µM)	1250 (≈ 2940 µM)		did not show any antifungal activity	did not show any antifungal activity	
COC(=O)[C@H](C)NC(=O)c1cc(=O)n(Cc2cn(Cc3ccccc3)nn2)c2ccccc12 [Compound 3a2, Methyl (S)‐2‐{2‐oxo‐1‐[(1‐benzyl‐1H‐1,2,3‐triazol‐4‐yl)methyl]‐1,2‐dihydroquinoline‐4‐carboxamido}propanoate]	2500 (≈ 5610 µM)	2500 (≈ 5610 µM)		310 (≈ 696 µM)	2500 (≈ 5610 µM)	10000 (≈ 22400 µM)			
COC(=O)[C@H](C)NC(=O)c1cc(=O)n(Cc2cn(Cc3ccccc3C)nn2)c2ccccc12 [Compound 3a3, Methyl (S)‐2‐{2‐oxo‐1‐[(1‐(2‐methylbenzyl)‐1H‐1,2,3‐triazol‐4‐yl)methyl]‐1,2‐dihydroquinoline‐4‐carboxamido}propanoate]	1250 (≈ 2720 µM)	2500 (≈ 5440 µM)		39 (≈ 84.9 µM)	1250 (≈ 2720 µM)	10000 (≈ 21800 µM)			
COC(=O)[C@H](C)NC(=O)c1cc(=O)n(Cc2cn(Cc3ccccc3Br)nn2)c2ccccc12 [Compound 3a4, Methyl (S)‐2‐{2‐oxo‐1‐[(1‐(2‐bromobenzyl)‐1H‐1,2,3‐triazol‐4‐yl)methyl]‐1,2‐dihydroquinoline‐4‐carboxamido}propanoate]	2500 (≈ 4770 µM)	78 (≈ 149 µM)		2500 (≈ 4770 µM)	310 (≈ 591 µM)		did not show any antifungal activity	did not show any antifungal activity	18
COC(=O)C(NC(=O)c1ccccc1)n1cc(Cn2c(=O)cc(C(=O)N[C@@H](C)C(=O)OC)c3ccccc32)nn1 (stereo partly drawn) [Compound 3a5, Methyl (S)‐2‐{2‐oxo‐1‐[(1‐(1‐benzamido‐2‐methoxy‐2‐oxoethyl)‐1H‐1,2,3‐triazol‐4‐yl)methyl]‐1,2‐dihydroquinoline‐4‐carboxamido}propanoate]	78 (≈ 143 µM)	310 (≈ 567 µM)	10000 (≈ 18300 µM)	19.5 (≈ 35.7 µM)	39 (≈ 71.4 µM)	5000 (≈ 9150 µM)			
COC(=O)[C@H](C)NC(=O)c1cc(=O)n(Cc2cn(Cc3ccccc3C)nn2)c2ccc(Br)cc12 [Compound 3b3, Methyl (S)‐6‐bromo‐2‐{2‐oxo‐1‐[(1‐(2‐methylbenzyl)‐1H‐1,2,3‐triazol‐4‐yl)methyl]‐1,2‐dihydroquinoline‐4‐carboxamido}propanoate]	620 (≈ 1150 µM)	310 (≈ 576 µM)		620 (≈ 1150 µM)	2500 (≈ 4640 µM)		did not show any antifungal activity	did not show any antifungal activity	
COC(=O)[C@H](C)NC(=O)c1cc(=O)n(Cc2cn(Cc3ccccc3Br)nn2)c2ccc(Br)cc12 [Compound 3b4, Methyl (S)‐6‐bromo‐2‐{2‐oxo‐1‐[(1‐(2‐bromobenzyl)‐1H‐1,2,3‐triazol‐4‐yl)methyl]‐1,2‐dihydroquinoline‐4‐carboxamido}propanoate]	1250 (≈ 2070 µM)	9.75 (≈ 16.2 µM)		310 (≈ 514 µM)	2500 (≈ 4140 µM)		did not show any antifungal activity	did not show any antifungal activity	
